Experiments:
Assay type in all cases: cell-based, human
AsPC-1 cells [1] = experiment: Cytotoxicity / viability, XTT assay; details: AsPC-1, 10, 15 or 20 µM gemcitabine, 48 h
[2] = tested on: mutant KRAS gene expression (mRNA) in AsPC-1 cells; experiment: KRAS expression profile by quantitative real-time PCR; details: AsPC-1, 2 µM or 4 µM PNAs, 48 h, normalised to GAPDH, n=3
AsPC-1 cells [3] = experiment: Apoptosis assay using Annexin V/PI double staining; details: AsPC-1, 2 µM PNA, 48 h; untreated control 7%; mean of n=3
Method in brief: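 AsPC-1 cells (5×10^5) were seeded in six-well plates and transfected the next day with PNAs using lipofectamine, then incubated for 48 h. Adherent and floating cells were harvested by trypsinization, washed, and resuspended in ice-cold binding buffer with FITC-Annexin V and PI. Cells were stained 15 min at room temperature in the dark and analysed by flow cytometry. Data are mean ± standard error, n=3.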

[4] = tested on: RAS protein in AsPC-1 cells; experiment: Western blot analysis of RAS protein; details: AsPC-1, PNA-treated 48 h, band intensity of three blots
Method in brief: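 AsPC-1 cells were treated with PNAs for 48 h, then lysed 20 min on ice in RIPA buffer with protease inhibitor and cleared at 13,000 rpm, 10 min, 4 °C. 20 µg protein per lane was resolved by SDS-PAGE and transferred by semi-dry blotting. Blots were blocked 1 h in 5% milk/TBST, probed overnight with anti-Ras antibody, then with peroxidase-conjugated secondary 1 h at room temperature. GAPDH served as reference.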

Row | Compound | cell viability (XTT) (AsPC-1 cells [1]) | effect on mutant KRAS gene expression (mRNA, RT-qPCR) [2] | apoptosis (percentage of apoptotic cells) (AsPC-1 cells [3]) | RAS protein levels (western blot) [4]
1 | Nc1ccn([C@@H]2O[C@H](CO)[C@@H](O)C2(F)F)c(=O)n1 [Gemcitabine] | total death with no dose response |  |  | 
2 | CTACGCCATCAGCTCCA-KKK [PNA1] |  | weaker effect of PNA1 at 4 µm compared to PNA1 at 1 µM | 18% | decrease in total RAS protein levels
3 | CTDCGCCDTCDGCTCCD-KKK [PNA3] |  | dose-dependent and have a significant effect | 20% | 
4 | CTDCpGCCDTCpDGCTCCpD [PNA14] |  | dose-dependent and have a significant effect | 20% | 

Reference: publication PMC8895471 (Oncology Letters, 2022)
